High-throughput results from PubChem BioAssay.
APJ ag: activates the human apelin receptor APJ. activation, % at 20 µM. P35414. AID 2520. 330,000 compounds, 0.11% hits. CHO-K1 APJ PathHunter beta-arrestin, luminescence; 0% DMSO wells, 100% apelin;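 active = activation more than six SD over the plate average, tested at 20 µM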;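 note: 0% = DMSO alone and 100% = apelin-13 at 10 nM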
Target sequence (P35414 whole entry, looked up): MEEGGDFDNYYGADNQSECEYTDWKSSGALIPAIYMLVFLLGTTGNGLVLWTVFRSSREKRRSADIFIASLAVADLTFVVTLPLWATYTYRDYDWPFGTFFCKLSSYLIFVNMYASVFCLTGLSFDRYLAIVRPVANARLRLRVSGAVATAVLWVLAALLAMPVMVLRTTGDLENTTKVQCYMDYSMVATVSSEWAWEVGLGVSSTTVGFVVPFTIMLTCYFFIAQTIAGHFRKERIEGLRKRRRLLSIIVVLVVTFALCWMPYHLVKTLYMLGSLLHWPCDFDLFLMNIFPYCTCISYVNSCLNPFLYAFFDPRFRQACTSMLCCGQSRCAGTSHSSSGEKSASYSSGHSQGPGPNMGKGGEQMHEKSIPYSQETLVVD
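Material: CHO-K1 APJ beta-arrestin complementation cell line; Input: cell density 1000 per well; Incubation: compound stimulation 90 min at 25 °C, detection 60 min; Signal: luminescence from split beta-galactosidase complementation, Galacton Star/Emerald II substrate; Controls: DMSO-only wells as negative, 10 nM Apelin-13 as positive control.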
CCR6 antag: antagonists of human CCR6 receptor. P51684. CHO-K1 CCR6 PathHunter beta-arrestin, luminescence, CCL20-stimulated. inhibition, % at 20 µM. 340,000 compounds, 0.49% hits. AID 493098;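 active = compounds whose inhibition of the agonist-driven luminescence signal at 20 µM reaches about 50%, limit read from the data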;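 note: cells stimulated with CCL20 at 14 nM final; plate controls were DMSO with CCL20 for no effect and DMSO without agonist for full effect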
APJ antagonist: APJ receptor antagonism; AID 2521; 330,000 compounds, 0.32% hits; inhibition, % at 20 µM; P35414; CHO-K1 APJ beta-arrestin complementation, luminescence;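 active = inhibition above about 40% at 20 µM, limit read from the data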;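 note: cells challenged with 10 nM apelin-13 agonist together with compound; plate controls were apelin-13 plus DMSO wells for no effect and DMSO wells lacking apelin-13 for full effect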
iPSC survival up: enhancers of human iPSC single-cell survival; hiPSC single-cell survival, ATPlite luminescence; 100% = ROCK inhibitor wells, 0% = DMSO; survival enhancement, % at 20 µM; 360,000 compounds, 0.044% hits; AID 602274; in the data active = survival enhancement above about 18%;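 note: cells exposed to compounds for 16 hours before the ATP read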
EBI2 block: EBI2 (human) antagonism | P32249 | EBI2 beta-arrestin recruitment, luminescence, 7a,25-OHC stimulated | inhibition, % at 5 µM | 360,000 compounds, 0.81% hits; in the data active = inhibition above about 38%;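 note: enzyme fragment complementation signal reports receptor beta-arrestin coupling in cells; 0% = agonist plus DMSO wells and 100% = wells without agonist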
CXCR6 inh: CXCR6 (human) receptor inhibition. O00574. CHO-K1 PathHunter CXCR6 beta-arrestin, luminescence. inhibition, % at 20 µM. 360,000 compounds, 0.36% hits; in the data active = inhibition above about 34%, passing the limit was not always enough;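 note: antagonist mode with CXCL16 agonist at 10 nM final; 0% = 10 nM CXCL16 with DMSO and 100% = unstimulated wells without agonist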
APJ antag confirm: confirmation of human APJ apelin receptor antagonists; 950 compounds, 66% hits; inhibition, % at 20 µM; shares compounds with APJ antagonist; APJ beta-arrestin recruitment, luminescence, antagonist mode; in the data active = inhibition above about 50%
Active calls of the source: *; / = no result given. Rows were chosen to be rich in hits. Some 1.5% of all compounds tested hit in one or more screens of this group.

SMILES	APJ ag	CCR6 antag	APJ antagonist	iPSC survival up	EBI2 block	CXCR6 inh	APJ antag confirm
O=C(COC(=O)c1ccco1)c1ccc(S(=O)(=O)N2CCCCC2)cc1	-28	48	57*	0	4	30	65*
CCc1ccc(NC(=O)c2ccc(C3SCC(=O)N3CCc3ccccc3)cc2)cc1 (stereo not drawn)	2	5	62*	-1	14	-6	-9
Nc1ccc2c(c1)Cc1cc([N+](=O)[O-])ccc1-2	-3	17	14	-2	1	6	/
O=C(/C=C/c1cccc(F)c1)NCCCn1ccnc1	0	9	7	0	17	3	/
COc1ccc(OC)c(NC(=O)COC(=O)CCNc2ccccc2OC)c1	-2	18	10	1	-5	6	/
FC(F)(F)c1cccc(Sc2nc(-c3ccccc3)nnc2C(F)(F)F)c1	-5	46	43*	-5	16	46*	91*
COC(=O)[C@H](C)N(Cc1ccc(Cl)c(Cl)c1)S(=O)(=O)CCNC1CCCC1	/	21	/	2	6	2	/
COc1ccc(OC)c(-n2c(-c3ccc(O)cc3O)n[nH]c2=S)c1	2	5	-5	-1	3	5	/
O=C(NN1C(=O)/C(=C/c2ccc(O)c([N+](=O)[O-])c2)SC1=S)c1ccccc1Cl	-10	54*	47*	2	15	39*	69*
CCCOc1ccc(C=Nc2ccc(OC)c(S(=O)(=O)N3CCOCC3)c2)c(O)c1	-3	3	8	0	-6	-4	/
O=C1N/C(=N\S(=O)(=O)Cc2ccccc2)S/C1=C/c1cc([N+](=O)[O-])ccc1O	-4	31	41*	0	10	13	55*
CCc1ccc2c(c1)C(=O)C[C@]1(CCC[C@H](C)C1)O2	-6	19	7	0	-4	-5	/
Cc1cc(C)cc(C(=O)NCC(=O)N2CCC(C(N)=O)CC2)c1	-3	-5	-5	0	-1	2	/
Cc1ccc(NC(=O)COC(=O)COc2cccc3c2OC(C)(C)C3)cc1S(=O)(=O)N1CCOCC1	16	-12	9	0	-18	-11	/
COc1ccc(NC2(c3ccc(Cl)cc3)C(=O)c3ccccc3C2=O)cc1	-9	74*	62*	12	-3	33	73*
S=C(c1ccccc1)N1CCN(c2ccccc2)CC1	/	14	/	-2	4	3	/
Cc1ccc(C(=O)O)cc1NC(=S)NC(=O)c1ccc([N+](=O)[O-])c(C)c1	-5	41	40*	0	17	30	37
CSc1cccc(NC(=O)CCc2ccccc2)c1	-3	6	-12	-2	1	4	/
COc1cccc(CN(C)C(=O)c2ccccc2Sc2ccccc2C#N)c1OC	-4	11	-34	0	6	-5	/
COc1ccc(N=C2C(=O)N3c4c(cccc42)C(C)=CC3(C)C)cc1	-3	50*	46*	-3	-2	30	89*
C[C@@H]1CCCCO[C@H](CN(C)Cc2ccc(C(=O)O)cc2)[C@@H](C)CN([C@H](C)CO)C(=O)c2cc(NC(=O)CCC(F)(F)F)ccc2O1	/	/	/	-1	-10	3	/
COc1cc(/C=C2\CCC/C(=C\c3ccc(O)c(OC)c3)C2=O)ccc1O	-8	49	40*	-1	3	31	80*
CCOC(=O)CSC1=Nc2ccccc2C2=NC(CC(=O)NCc3ccccc3)C(=O)N12 (stereo not drawn)	6	10	6	-2	-6	2	/
OCC1(CO)COC(c2ccccc2)=N1	-4	3	16	0	7	10	/
Cc1ccc(C(=O)COC(=O)CNS(=O)(=O)c2ccccc2)cc1[N+](=O)[O-]	-16	80*	48*	2	9	18	86*
C=C1C(=O)O[C@@H]2C[C@@H](C)[C@@H]3C=CC(=O)[C@@]3(C)[C@@H](OC(C)=O)[C@H]12	-10	50	46*	/	/	/	77*
Cc1ccc(S(=O)(=O)N2CCN(C(=O)COC(=O)CC(C)c3ccccc3)CC2)c(C)c1 (stereo not drawn)	-9	10	23	0	2	-4	/
